Measured values as given in paper PMC3219927 (Nature medicine, 2011).
Ends that are not written are not given here.

Legend:
formalin-induced edema = experiment: Formalin-induced paw edema; assay type: in vivo, rat; settings: formalin 2.5%, compared to saline; 1 h after injection
[1] = tested on: meningeal blood flow (dura mater); experiment: Laser Doppler flowmetry of meningeal blood flow; assay type: in vivo, rat
[2] = tested on: interaction between CRMP-2 and Ct-dis of CaV2.2; experiment: In vitro binding; settings: Ct-dis-GST, peptide 10 μM
How it was run: (§1)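 GST fusions of the CaV2.2 loop 1 (L1) or distal C-terminus (Ct-dis) incubated in vitro with CRMP-2 alongside test peptide or scrambled control peptide, each at 10 μM. CRMP-2 retained on the fusion proteins was detected by immunoblot with a CRMP-2 antibody.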

neurons [3] = settings: not told
N-type Ca^2+ channels = assay type: cell-based; settings: DRGs, Fura-2 imaging
[4] = tested on: interaction between tubulin and CRMP-2; experiment: Co-immunoprecipitation with CRMP-2 antibody from spinal cord lysates, tubulin; assay type: binding
hippocampal neurons = experiment: Depolarization-induced calcium influx, hippocampal neurons; assay type: cell-based; settings: plasmid expression
[5] = tested on: interaction between CRMP-2 and L1 of CaV2.2; experiment: In vitro binding; settings: L1-GST, peptide 10 μM
How it was run: as §1

neurons [6] = experiment: Cell permeation / entry into neurons; settings: in vitro, ex vivo and in vivo
[7] = tested on: distal C-terminus (Ct-dis) of CaV2.2; experiment: Surface plasmon resonance, immobilized Ct-dis; assay type: binding; settings: 1/3/5 μM; dissociation monitored for 4 min
How it was run: (§2)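 Test peptide or scrambled control peptide injected at 1, 3 and 5 μM over immobilized CaV2.2 L1 or Ct-dis. Binding was recorded as sensorgrams in resonance units, with dissociation followed for 4 min.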

CaV2.2 = CaV2.2 surface localisation; assay type: cell-based; settings: CAD neuronal cell line, co-expression of CaV2.2 with CBD3 (fused to GFP)
[8] = tested on: dorsal root ganglion (DRG) neurons; experiment: Depolarization-induced calcium influx, DRG neurons; assay type: cell-based; settings: plasmid expression
[9] = tested on: cytosolic loop 1 (L1) of CaV2.2; experiment: Surface plasmon resonance, immobilized L1; assay type: binding; settings: 1/3/5 μM; dissociation monitored for 4 min
How it was run: as §2

[10] = tested on: ddC-induced tactile hypersensitivity; experiment: ddC-induced neuropathic pain, paw withdrawal threshold; assay type: in vivo, rat; settings: single ddC injection

Formalin
Change in paw thickness (formalin-induced edema): 4 fold

CGRP8-37: CGRP antagonist (VTHRLAGLLSRSGGVVKNNFVPTNVGSKAF; ends and bridges not checked; UniProt P06881 90-119, looked up, fragment)
Dependence of capsaicin-induced blood flow changes on CGRP ([1]; prior dural administration of CGRP antagonist): could be blocked by prior dural administration of the CGRP antagonist, CGRP8-37

CBD3 (ARSRLAELRGVPRGL)
Ability of Ct-dis to pull down CRMP-2 [2]: dramatic reduction in ability of L1 or Ct-dis proteins to pull down CRMP-2 | Cell permeability / entry into neurons (neurons [3]): not cell permeant | K+-evoked Ca2+ influx, channel selectivity (N-type Ca^2+ channels): reduced K^+-evoked Ca^2+ influx selectively through N-type Ca^2+ channels | Effect on interaction between tubulin and CRMP-2 [4]: did not affect the interaction between tubulin and CRMP-2 | Depolarization-induced calcium influx (hippocampal neurons): reduced depolarization-induced calcium influx | Ability of L1 to pull down CRMP-2 [5]: dramatic reduction in ability of L1 or Ct-dis proteins to pull down CRMP-2 | Passage into cells, time (neurons [6]): conjugation of CBD3 to HIV-1 TAT facilitated its passage into cells in vitro, ex vivo and in vivo within minutes | Binding to immobilized Ct-dis [7]: bound to immobilized L1 and Ct-dis proteins | CaV2.2 localisation on co-expression (CaV2.2): almost complete retention of the channel in cytoplasmic aggregates | Depolarization-induced calcium influx [8]: reduced depolarization-induced calcium influx | Binding to immobilized L1 [9]: bound to immobilized L1 and Ct-dis proteins

COc1cc(CNC(=O)CCCC/C=C/C(C)C)ccc1O [Capsaicin, capsaicin]
Meningeal blood flow response to capsaicin alone ([1]; nasally administered capsaicin, 100 nM): rapid and robust increase in meningeal blood flow

Nc1ccn([C@H]2CC[C@@H](CO)O2)c(=O)n1 [ddC, 2',3'-dideoxycytidine]
PWT after ddC [10]: exhibited a decrease in PWT
